According to ChEMBL document CHEMBL4229410, “Facile construction of fused benzimidazole-isoquinolinones that induce cell-cycle arrest and apoptosis in colorectal cancer cells” (Bioorg Med Chem, 2018):

How the values were obtained:
[1] = target: Serine/threonine-protein kinase RIO2 (Homo sapiens, UniProt Q9BVS4); experiment: Inhibition of human RIOK2 (M1 to D313 residues) expressed in mammalian expression system assessed as residual activity at 5 uM by KINOMEscan assay relative to control
[2] = target: Serine/threonine-protein kinase PAK 2 (Homo sapiens, UniProt Q13177); experiment: Binding affinity to partial length human PAK2 (P151 to R525 residues) expressed in bacterial expression system by KINOMEscan assay
[3] = target: Cyclin-dependent kinase 7 (Homo sapiens, UniProt P50613); experiment: Inhibition of full length human CDK7 (M1 to L344 residues) expressed in mammalian expression system assessed as residual activity at 5 uM by KINOMEscan assay relative to control
[4] = target: Atypical kinase COQ8A, mitochondrial (Homo sapiens, UniProt Q8NI60); experiment: Binding affinity to full length human ADCK3 (M280 to Q647 residues) expressed in bacterial expression system by KINOMEscan assay
[5] = target: Mast/stem cell growth factor receptor Kit (Homo sapiens, UniProt P10721); experiment: Binding affinity to human KIT (I571 to D952 residues) expressed in bacterial expression system by KINOMEscan assay
[6] = target: Dual specificity tyrosine-phosphorylation-regulated kinase 1B (Homo sapiens, UniProt Q9Y463); experiment: Binding affinity to full length human DYRK1B (M1 to S629 residues) expressed in bacterial expression system by KINOMEscan assay
[7] = target: Rho-associated protein kinase 2 (Homo sapiens, UniProt O75116); experiment: Inhibition of human ROCK2 (M1 to T431 residues) expressed in mammalian expression system assessed as residual activity at 5 uM by KINOMEscan assay relative to control
SW-620 [8] = experiment: Induction of apoptosis in human SW620 cells assessed as increase in PARP activation after 48 hrs by Western blot analysis; format: functional, cell-based
[9] = target: Tyrosine-protein kinase JAK2 (Homo sapiens, UniProt O60674); experiment: Binding affinity to human JAK2 JH1 catalytic domain (A829 to G1132 residues) expressed in mammalian expression system by KINOMEscan assay
SW-620 [10] = experiment: Upregulation of p21 expression in human SW620 cells after 48 hrs by Western blot analysis; format: functional, cell-based
[11] = target: RAC-alpha serine/threonine-protein kinase (Homo sapiens, UniProt P31749); experiment: Binding affinity to human AKT1 expressed in bacterial expression system by KINOMEscan assay
[12] = target: Tyrosine-protein kinase ZAP-70 (Homo sapiens) (UniProt P43403); experiment: Inhibition of human ZAP70 (D20 to G299 residues) expressed in mammalian expression system assessed as residual activity at 5 uM by KINOMEscan assay relative to control
HT-29 [13] = experiment: Cell cycle arrest in human HT-29 cells assessed as increase in accumulation at G2/M-phase after 48 hrs by propidium iodide staining based flow cytometry; format: functional
SRSF protein kinase 3 = SRSF protein kinase 3 (Homo sapiens, UniProt Q9UPE1); experiment: Inhibition of human SRPK3 (P41 to P567 residues) expressed in bacterial expression system assessed as residual activity at 5 uM by KINOMEscan assay relative to control
[14] = target: ALK tyrosine kinase receptor (Homo sapiens, UniProt Q9UM73); experiment: Binding affinity to human ALK (I1088 to E1409 residues) expressed in mammalian expression system by KINOMEscan assay
[15] = target: Mitogen-activated protein kinase 8 (Homo sapiens, UniProt P45983); experiment: Inhibition of full length human JNK1 (M1 to Q384 residues) expressed in mammalian expression system assessed as residual activity at 5 uM by KINOMEscan assay relative to control
[16] = target: Platelet-derived growth factor receptor beta (Homo sapiens, UniProt P09619); experiment: Binding affinity to human PDGFRB (V582 to Y1009 residues) expressed in bacterial expression system by KINOMEscan assay
HT-29 [17] = experiment: Effect on total 4EBP1 expression in human HT-29 cells up to 75 uM after 48 hrs by Western blot analysis; format: ADME, cell-based; settings: ht-29, 48 h
Method in brief: (§1)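 HT29 or SW620 cells were treated at 0, 25, 50 and 75 μM for 48 h and lysed in RIPA with protease and phosphatase inhibitors. Protein was quantified by BCA. 50 μg lysate was run on 8–15% SDS-PAGE and transferred to PVDF. Blocking was 5% BSA/TBST for 2 h; primary antibodies were applied overnight at 4 °C, then HRP secondary 1 h at room temperature.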

HT-29 [18] = experiment: Cell cycle arrest in human HT-29 cells assessed as accumulation at G2-phase at 25 uM after 48 hrs by propidium iodide staining based flow cytometry (reference value: 15.45%); format: functional
[19] = target: Serine/threonine-protein kinase PAK 4 (Homo sapiens, UniProt O96013); experiment: Binding affinity to partial length human PAK4 (Q144 to R438 residues) expressed in bacterial expression system by KINOMEscan assay
[20] = target: Glycogen synthase kinase-3 beta (Homo sapiens, UniProt P49841); experiment: Binding affinity to full length human GSK3B (M1 to T433 residues) expressed in mammalian expression system by KINOMEscan assay
SW-620 [21] = experiment: Effect on total AKT expression in human SW620 cells up to 75 uM after 48 hrs by Western blot analysis; format: ADME, cell-based; settings: sw-620, 48 h; method in brief: as §1
Insulin receptor = Insulin receptor (Homo sapiens, UniProt P06213); experiment: Inhibition of human INSR (P997 to E1318 residues) expressed in mammalian expression system assessed as residual activity at 5 uM by KINOMEscan assay relative to control
[22] = target: Non-receptor tyrosine-protein kinase TYK2 (Homo sapiens, UniProt P29597); experiment: Binding affinity to human TYK2 JH1 catalytic domain (V877 to C1187 residues) expressed in mammalian expression system by KINOMEscan assay
[23] = target: Serine/threonine-protein kinase Chk1 (Homo sapiens, UniProt O14757); experiment: Binding affinity to human CHEK1 (M1 to G289 residues) expressed in bacterial expression system by KINOMEscan assay
SW-620 [24] = experiment: Cell cycle arrest in human SW620 cells assessed as accumulation at G2-phase at 25 uM after 48 hrs by propidium iodide staining based flow cytometry (reference value: 14.08%); format: functional
[25] = target: T1, Serine/threonine-protein kinase PLK1 (Homo sapiens, UniProt P53350); experiment: Inhibition of human PLK1 (A33 to F325 residues) expressed in mammalian expression system assessed as residual activity at 5 uM by KINOMEscan assay relative to control
[26] = target: cAMP-dependent protein kinase catalytic subunit alpha (Homo sapiens, UniProt P17612); experiment: Inhibition of human PKACalpha (G10 to F351 residues) expressed in bacterial expression system assessed as residual activity at 5 uM by KINOMEscan assay relative to control
[27] = target: RAC-beta serine/threonine-protein kinase (Homo sapiens, UniProt P31751); experiment: Binding affinity to human AKT2 expressed in bacterial expression system by KINOMEscan assay
[28] = target: T1, Serine/threonine-protein kinase PLK1; experiment: Binding affinity to human PLK1 (A33 to F325 residues) expressed in mammalian expression system by KINOMEscan assay

T1 sequence (P53350 whole entry, the tested form may be a part): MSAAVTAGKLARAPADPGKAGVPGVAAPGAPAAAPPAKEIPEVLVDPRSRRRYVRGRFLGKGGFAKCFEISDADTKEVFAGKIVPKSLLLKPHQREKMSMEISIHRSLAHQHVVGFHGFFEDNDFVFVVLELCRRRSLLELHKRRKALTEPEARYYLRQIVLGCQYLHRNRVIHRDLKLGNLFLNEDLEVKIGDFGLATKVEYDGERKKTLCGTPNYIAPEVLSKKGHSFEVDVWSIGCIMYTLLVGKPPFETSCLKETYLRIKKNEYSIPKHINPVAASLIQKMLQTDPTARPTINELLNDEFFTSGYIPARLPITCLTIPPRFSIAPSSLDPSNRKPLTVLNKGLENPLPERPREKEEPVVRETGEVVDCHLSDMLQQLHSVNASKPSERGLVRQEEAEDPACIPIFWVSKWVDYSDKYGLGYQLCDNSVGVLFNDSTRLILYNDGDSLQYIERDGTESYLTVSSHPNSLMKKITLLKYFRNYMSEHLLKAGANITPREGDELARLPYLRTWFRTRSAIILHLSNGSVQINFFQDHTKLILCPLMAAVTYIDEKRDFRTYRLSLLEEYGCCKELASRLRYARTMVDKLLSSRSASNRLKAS
Atypical kinase COQ8A, mitochondrial, sequence (Q8NI60 whole entry, the tested form may be a part): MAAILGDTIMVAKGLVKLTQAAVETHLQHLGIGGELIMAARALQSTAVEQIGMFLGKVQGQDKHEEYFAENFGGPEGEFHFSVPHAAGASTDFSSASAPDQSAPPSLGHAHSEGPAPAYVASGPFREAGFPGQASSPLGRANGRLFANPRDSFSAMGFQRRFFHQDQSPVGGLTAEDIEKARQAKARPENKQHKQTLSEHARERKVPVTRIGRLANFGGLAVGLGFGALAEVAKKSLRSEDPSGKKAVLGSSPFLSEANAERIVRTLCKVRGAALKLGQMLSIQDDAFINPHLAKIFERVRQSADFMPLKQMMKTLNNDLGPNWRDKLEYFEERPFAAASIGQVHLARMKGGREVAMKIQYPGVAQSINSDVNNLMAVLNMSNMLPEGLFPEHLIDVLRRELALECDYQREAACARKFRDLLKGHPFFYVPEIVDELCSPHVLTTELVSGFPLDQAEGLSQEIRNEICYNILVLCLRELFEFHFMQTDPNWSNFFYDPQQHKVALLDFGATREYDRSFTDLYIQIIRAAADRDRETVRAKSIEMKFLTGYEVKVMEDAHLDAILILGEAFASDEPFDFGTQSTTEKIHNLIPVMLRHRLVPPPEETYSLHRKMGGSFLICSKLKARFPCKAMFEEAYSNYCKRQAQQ
Serine/threonine-protein kinase PAK 2, sequence (Q13177 whole entry, the tested form may be a part): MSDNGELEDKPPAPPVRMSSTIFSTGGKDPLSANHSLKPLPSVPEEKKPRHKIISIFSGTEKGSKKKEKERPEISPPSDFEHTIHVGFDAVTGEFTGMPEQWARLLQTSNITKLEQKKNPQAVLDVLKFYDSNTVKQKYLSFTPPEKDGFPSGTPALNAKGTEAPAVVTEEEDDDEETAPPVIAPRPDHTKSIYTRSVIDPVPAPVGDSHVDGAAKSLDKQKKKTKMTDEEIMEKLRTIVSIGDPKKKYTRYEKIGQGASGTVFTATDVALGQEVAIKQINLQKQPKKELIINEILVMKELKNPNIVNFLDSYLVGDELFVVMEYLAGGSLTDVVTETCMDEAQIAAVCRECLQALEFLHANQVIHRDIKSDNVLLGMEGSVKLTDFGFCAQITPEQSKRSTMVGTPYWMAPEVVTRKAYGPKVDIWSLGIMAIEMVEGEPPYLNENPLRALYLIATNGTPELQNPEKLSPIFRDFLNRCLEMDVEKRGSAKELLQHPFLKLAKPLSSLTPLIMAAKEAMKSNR
Serine/threonine-protein kinase RIO2, sequence (Q9BVS4 whole entry, looked up, the tested form may be a part): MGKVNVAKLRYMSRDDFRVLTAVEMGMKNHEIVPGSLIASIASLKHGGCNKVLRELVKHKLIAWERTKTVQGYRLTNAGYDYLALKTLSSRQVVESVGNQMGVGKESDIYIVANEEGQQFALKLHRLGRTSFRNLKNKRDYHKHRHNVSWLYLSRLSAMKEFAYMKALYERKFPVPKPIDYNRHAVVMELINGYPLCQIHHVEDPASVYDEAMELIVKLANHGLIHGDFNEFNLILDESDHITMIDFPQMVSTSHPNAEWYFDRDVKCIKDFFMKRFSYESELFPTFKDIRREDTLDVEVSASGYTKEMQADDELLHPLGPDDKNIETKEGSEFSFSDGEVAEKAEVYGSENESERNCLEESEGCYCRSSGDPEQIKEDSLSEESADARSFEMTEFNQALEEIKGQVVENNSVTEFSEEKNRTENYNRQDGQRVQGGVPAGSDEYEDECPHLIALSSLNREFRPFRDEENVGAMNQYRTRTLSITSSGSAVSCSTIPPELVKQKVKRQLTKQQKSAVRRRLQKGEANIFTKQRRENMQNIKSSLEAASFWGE
Tyrosine-protein kinase JAK2, sequence (O60674 whole entry, the tested form may be a part): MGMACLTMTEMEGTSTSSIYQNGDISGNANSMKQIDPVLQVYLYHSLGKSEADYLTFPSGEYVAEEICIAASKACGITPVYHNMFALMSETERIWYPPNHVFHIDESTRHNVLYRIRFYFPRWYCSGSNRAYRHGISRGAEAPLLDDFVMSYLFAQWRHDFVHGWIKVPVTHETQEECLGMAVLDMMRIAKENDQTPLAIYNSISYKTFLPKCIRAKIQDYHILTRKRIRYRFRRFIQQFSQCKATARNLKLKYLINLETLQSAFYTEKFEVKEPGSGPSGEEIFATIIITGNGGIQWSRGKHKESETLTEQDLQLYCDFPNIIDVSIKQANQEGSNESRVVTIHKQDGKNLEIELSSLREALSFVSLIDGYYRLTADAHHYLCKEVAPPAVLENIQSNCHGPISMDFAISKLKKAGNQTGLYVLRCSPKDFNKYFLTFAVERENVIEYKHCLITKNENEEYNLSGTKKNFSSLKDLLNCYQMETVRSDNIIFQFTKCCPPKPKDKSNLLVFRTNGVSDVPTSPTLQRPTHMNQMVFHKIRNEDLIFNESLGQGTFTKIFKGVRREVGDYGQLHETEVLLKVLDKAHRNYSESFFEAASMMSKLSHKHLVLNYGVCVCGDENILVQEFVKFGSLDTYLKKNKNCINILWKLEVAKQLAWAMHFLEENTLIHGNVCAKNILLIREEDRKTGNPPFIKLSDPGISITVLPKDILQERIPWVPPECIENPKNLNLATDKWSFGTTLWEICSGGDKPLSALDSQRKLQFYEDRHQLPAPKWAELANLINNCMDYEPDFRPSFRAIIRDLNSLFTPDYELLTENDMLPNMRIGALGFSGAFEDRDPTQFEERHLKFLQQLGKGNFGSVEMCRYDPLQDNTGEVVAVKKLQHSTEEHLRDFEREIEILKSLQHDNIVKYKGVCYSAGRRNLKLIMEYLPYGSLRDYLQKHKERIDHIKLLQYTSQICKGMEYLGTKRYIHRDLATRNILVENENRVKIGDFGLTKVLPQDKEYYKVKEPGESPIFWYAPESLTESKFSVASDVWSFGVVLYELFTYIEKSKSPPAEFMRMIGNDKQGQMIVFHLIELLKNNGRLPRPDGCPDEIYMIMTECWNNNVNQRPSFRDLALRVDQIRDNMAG
RAC-beta serine/threonine-protein kinase, sequence (P31751 whole entry, the tested form may be a part): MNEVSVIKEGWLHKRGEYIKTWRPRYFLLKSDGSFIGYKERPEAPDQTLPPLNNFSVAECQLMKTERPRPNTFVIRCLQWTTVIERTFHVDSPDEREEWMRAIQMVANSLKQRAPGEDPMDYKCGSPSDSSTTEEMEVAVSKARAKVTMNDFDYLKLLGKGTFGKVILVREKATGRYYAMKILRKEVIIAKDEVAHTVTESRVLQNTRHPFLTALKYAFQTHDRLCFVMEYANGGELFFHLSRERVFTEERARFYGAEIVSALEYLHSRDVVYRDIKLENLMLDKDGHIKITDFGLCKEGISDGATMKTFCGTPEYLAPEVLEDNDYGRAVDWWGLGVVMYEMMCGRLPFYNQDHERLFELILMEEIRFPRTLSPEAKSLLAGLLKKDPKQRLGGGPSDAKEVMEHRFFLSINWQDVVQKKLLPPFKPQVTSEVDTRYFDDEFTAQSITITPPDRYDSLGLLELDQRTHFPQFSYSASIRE
Platelet-derived growth factor receptor beta, sequence (P09619 whole entry, the tested form may be a part): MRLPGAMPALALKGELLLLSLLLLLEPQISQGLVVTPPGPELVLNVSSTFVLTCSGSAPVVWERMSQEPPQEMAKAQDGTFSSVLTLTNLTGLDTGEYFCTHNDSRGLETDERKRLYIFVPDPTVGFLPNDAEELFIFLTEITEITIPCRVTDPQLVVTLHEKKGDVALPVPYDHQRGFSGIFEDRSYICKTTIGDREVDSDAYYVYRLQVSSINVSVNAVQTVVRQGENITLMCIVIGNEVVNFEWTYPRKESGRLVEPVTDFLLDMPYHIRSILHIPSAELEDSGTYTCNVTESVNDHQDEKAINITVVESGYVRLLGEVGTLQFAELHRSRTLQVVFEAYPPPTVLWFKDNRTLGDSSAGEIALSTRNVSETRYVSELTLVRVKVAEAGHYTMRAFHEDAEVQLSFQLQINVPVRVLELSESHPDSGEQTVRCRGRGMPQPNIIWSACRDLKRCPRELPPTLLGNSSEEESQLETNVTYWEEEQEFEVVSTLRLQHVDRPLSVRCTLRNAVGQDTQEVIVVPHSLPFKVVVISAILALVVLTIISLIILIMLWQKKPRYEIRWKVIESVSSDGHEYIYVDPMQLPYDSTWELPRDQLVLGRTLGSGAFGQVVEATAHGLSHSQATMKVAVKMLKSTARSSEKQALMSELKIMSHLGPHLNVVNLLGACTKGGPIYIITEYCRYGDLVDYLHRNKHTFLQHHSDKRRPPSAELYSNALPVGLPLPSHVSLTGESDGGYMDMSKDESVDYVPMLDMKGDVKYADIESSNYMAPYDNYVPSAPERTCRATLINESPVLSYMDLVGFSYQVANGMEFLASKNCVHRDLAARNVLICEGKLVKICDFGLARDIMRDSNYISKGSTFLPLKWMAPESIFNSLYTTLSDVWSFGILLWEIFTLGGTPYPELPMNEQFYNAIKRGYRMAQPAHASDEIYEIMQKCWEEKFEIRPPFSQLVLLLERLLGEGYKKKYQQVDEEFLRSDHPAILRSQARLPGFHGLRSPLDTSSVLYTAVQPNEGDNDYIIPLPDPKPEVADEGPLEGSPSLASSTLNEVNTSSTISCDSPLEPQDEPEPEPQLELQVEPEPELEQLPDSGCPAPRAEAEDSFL

**Q.** Which Activity [1] does the source give for `CC(C)CN(C(=O)c1cccnc1)c1c2ccccc2c(=O)n2c1[nH]c1ccccc12` here?
**A.** Its Activity is 87%.

**Q.** And the Kd [2]?
**A.** Its Kd is ≥ 5 µM.

**Q.** And the Activity [3]?
**A.** The Activity was 100%.

**Q.** And the Kd [4]?
**A.** The Kd was ≥ 5 µM.

**Q.** And the Kd [5]?
**A.** The Kd was ≥ 5 µM.

**Q.** And the Kd [6]?
**A.** Its Kd is ≥ 5 µM.

**Q.** And the Activity [7]?
**A.** The Activity was 80%.

**Q.** And the Activity (SW-620 [8])?
**A.** The Activity was “Dose-dependent effect”.

**Q.** What about the Kd [9] of the same compound?
**A.** The Kd was ≥ 5 µM.

**Q.** And the Activity (SW-620 [10])?
**A.** Its Activity is “Dose-dependent effect”.

**Q.** What about the Kd [11] of the same compound?
**A.** Its Kd is ≥ 5 µM.

**Q.** And the Activity [12]?
**A.** The Activity was 89%.

**Q.** And the Activity (HT-29 [13])?
**A.** The Activity was “Dose-dependent effect”.

**Q.** What about the Activity (SRSF protein kinase 3) of the same compound?
**A.** Its Activity is 98%.

**Q.** What about the Kd [14] of the same compound?
**A.** The Kd was ≥ 5 µM.

**Q.** What about the Activity [15] of the same compound?
**A.** The Activity was 69%.

**Q.** What about the Kd [16] of the same compound?
**A.** The Kd was ≥ 5 µM.

**Q.** And the Activity (HT-29 [17])?
**A.** The Activity was “Non-Toxic”.

**Q.** What about the Activity (HT-29 [18]) of the same compound?
**A.** Its Activity is 16.97%.

**Q.** And the Kd [19]?
**A.** Its Kd is ≥ 5 µM.

**Q.** And the Kd [20]?
**A.** Its Kd is ≥ 5 µM.

**Q.** What about the Activity (SW-620 [21]) of the same compound?
**A.** The Activity was “Non-Toxic”.

**Q.** And the Activity (Insulin receptor)?
**A.** Its Activity is 100%.

**Q.** And the Kd [22]?
**A.** Its Kd is ≥ 5 µM.

**Q.** And the Kd [23]?
**A.** Its Kd is ≥ 5 µM.

**Q.** And the Activity (SW-620 [24])?
**A.** Its Activity is 14.72%.

**Q.** And the Activity [25]?
**A.** The Activity was 100%.

**Q.** And the Activity [26]?
**A.** Its Activity is 88%.

**Q.** What about the Kd [27] of the same compound?
**A.** Its Kd is ≥ 5 µM.

**Q.** What about the Kd [28] of the same compound?
**A.** The Kd was ≥ 5 µM.
